From ChEMBL document CHEMBL4382284, “Acrylamide Functional Group Incorporation Improves Drug-like Properties: An Example with EGFR Inhibitors” (ACS Med Chem Lett, 2019)
In brackets after ≈: the same amount, converted by molar mass.

Experiments:
[1] = molecular target: Epidermal growth factor receptor (Homo sapiens, UniProt P00533); experiment: Inhibition of human EGFR using poly[Glu:Tyr] (4:1) as substrate measured after 20 mins in presence of [gamma33P]ATP by filter-binding assay
[2] = Thermodynamic solubility of the compound in 1-octanol solution measured after 24 hrs by UV-HPLC analysis; type: physicochemical; details: read-out: Therm_solubility
[3] = test system: A549; experiment: Cytotoxicity against human A549 cells after 72 hrs by MTT assay; type: functional, cell-based; details: A549, 72 h
[4] = 1-Octanol-buffer partition coefficient, log D of compound at pH 7.4 after 24 hrs by shake-flask method; type: physicochemical; details: for logD at 24 h: 1-octanol/buffer, pH 7.4
Outline: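 Shake-flask partition between 1-octanol and pH 7.4 aqueous solution, mixed at 1/2 (v/v) octanol/aqueous; log D taken at pH 7.4.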

[5] = Thermodynamic solubility of the compound in pH 7.4 phosphate buffered saline measured after 24 hrs by UV-HPLC analysis; type: physicochemical; details: read-out: Therm_solubility
[6] = GSH reactivity in pH 7.4 phosphate buffer assessed as half life measured every 15 mins by HPLC analysis; type: physicochemical; details: phosphate buffer with GSH
Outline: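 Half-life measured on incubation with glutathione at pH 7.4 and 37 °C, compound to glutathione 1/10.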

[7] = test system: Vero; experiment: Cytotoxicity against African green monkey Vero cells assessed as reduction in cell viability after 72 hrs by MTT assay; type: ADME, cell-based; details: Chlorocebus sabaeus
[8] = Cytotoxicity against human FHS cells assessed as reduction in cell viability after 72 hrs by MTT assay
[9] = molecular target: Voltage-gated inwardly rectifying potassium channel KCNH2 (Homo sapiens, UniProt Q12809); experiment: Inhibition of human ERG
Chain of Voltage-gated inwardly rectifying potassium channel KCNH2 (Q12809 whole entry): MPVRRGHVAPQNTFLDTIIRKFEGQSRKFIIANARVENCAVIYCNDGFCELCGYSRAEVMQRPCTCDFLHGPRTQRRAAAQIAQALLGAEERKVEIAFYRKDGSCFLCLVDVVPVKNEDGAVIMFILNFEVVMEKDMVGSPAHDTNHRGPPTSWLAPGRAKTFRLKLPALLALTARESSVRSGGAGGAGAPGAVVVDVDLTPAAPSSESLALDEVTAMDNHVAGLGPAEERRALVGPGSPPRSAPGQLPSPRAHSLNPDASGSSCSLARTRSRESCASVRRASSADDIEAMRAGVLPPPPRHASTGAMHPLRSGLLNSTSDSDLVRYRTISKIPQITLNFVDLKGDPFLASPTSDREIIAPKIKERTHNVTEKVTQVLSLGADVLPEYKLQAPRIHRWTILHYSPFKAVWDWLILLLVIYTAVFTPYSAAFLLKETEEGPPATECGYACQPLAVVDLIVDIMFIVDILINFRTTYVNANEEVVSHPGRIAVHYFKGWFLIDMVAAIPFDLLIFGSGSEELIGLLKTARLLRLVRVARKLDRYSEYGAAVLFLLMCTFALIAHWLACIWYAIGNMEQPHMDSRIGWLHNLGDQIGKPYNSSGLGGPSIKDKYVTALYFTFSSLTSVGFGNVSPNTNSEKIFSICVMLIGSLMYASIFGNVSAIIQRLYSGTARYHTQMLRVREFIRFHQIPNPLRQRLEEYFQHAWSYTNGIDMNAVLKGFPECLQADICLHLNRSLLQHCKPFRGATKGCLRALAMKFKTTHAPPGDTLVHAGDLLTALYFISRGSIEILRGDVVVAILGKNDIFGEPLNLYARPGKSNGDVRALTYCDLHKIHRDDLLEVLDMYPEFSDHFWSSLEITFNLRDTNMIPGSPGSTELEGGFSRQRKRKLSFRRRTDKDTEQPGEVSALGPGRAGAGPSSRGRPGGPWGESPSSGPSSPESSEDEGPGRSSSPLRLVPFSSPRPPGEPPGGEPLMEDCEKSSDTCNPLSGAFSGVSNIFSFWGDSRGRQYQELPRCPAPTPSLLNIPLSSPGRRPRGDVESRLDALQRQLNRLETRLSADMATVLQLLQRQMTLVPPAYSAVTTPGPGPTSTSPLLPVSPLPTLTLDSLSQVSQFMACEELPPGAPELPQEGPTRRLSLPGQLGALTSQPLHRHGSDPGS

Chain of Epidermal growth factor receptor (P00533 whole entry): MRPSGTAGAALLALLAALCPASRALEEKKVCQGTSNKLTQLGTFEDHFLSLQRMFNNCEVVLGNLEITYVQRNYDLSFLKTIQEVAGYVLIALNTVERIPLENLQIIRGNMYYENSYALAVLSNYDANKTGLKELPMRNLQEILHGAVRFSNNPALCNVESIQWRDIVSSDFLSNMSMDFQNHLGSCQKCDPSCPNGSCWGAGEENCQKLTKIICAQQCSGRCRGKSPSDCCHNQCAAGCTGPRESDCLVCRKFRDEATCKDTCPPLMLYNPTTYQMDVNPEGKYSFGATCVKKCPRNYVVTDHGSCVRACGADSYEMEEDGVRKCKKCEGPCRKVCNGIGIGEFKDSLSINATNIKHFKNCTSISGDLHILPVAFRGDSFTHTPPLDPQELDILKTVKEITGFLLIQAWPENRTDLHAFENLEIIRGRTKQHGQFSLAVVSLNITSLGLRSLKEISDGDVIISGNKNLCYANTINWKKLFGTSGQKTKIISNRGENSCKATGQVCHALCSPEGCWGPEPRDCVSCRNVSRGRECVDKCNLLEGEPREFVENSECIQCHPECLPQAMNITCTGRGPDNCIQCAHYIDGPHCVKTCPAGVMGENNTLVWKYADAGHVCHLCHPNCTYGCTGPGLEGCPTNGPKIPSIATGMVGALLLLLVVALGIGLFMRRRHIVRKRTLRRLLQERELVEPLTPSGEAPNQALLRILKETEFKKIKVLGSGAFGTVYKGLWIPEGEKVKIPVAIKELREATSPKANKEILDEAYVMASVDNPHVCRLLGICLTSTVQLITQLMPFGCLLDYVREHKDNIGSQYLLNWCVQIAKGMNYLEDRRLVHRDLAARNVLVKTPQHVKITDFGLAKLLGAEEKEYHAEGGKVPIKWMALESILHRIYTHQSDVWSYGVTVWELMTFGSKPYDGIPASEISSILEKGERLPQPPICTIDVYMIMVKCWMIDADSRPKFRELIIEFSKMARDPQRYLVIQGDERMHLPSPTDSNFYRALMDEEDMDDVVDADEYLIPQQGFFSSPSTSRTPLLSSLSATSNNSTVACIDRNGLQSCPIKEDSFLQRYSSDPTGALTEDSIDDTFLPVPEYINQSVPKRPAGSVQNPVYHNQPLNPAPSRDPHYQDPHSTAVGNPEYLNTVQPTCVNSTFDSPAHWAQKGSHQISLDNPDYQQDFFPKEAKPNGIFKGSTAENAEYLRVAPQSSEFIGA

C=CC(=O)N(c1cc(F)c(F)cc1F)c1ncnc2cc(OC)c(OCCCN3CCOCC3)cc12
IC50 [1]: 500 nM

C=CC(=O)N(c1cc(Cl)ccc1F)c1ncnc2cc(OC)c(OCCCN3CCOCC3)cc12
IC50 [1]: 133 nM

C=CC(=O)N(c1cccc(C(F)(F)F)c1)c1ncnc2cc(OC)c(OCCCN3CCOCC3)cc12
IC50 [1]: 844 nM

COc1cc2ncnc(Nc3ccc(Cl)c(Cl)c3)c2cc1OCCCN1CCOCC1
solubility thermodynamic at 24 h [2]: 4.57 mM (≈ 2120 µg/mL)
IC50 [3]: 24.7 µM
IC50 [1]: 1 nM

C=CC(=O)N(c1cccc(Cl)c1F)c1ncnc2cc(OC)c(OC(=O)N3CCN(C)C[C@H]3C)cc12
logD at 24 h [4]: 2.46
solubility thermodynamic at 24 h [2]: 5.02 mM (≈ 2580 µg/mL)
solubility thermodynamic at 24 h [5]: 30 µM (≈ 15.4 µg/mL)
IC50 [3]: 6.1 µM
half-life [6]: 27.5 min

C=CC(=O)N(c1cccc(Cl)c1F)c1ncnc2cc(OC)c(OCCCN3CCOCC3)cc12
logD at 24 h [4]: 2.64
solubility thermodynamic at 24 h [2]: 5.6 mM (≈ 2810 µg/mL)
solubility thermodynamic at 24 h [5]: 1200 µM (≈ 601 µg/mL)
IC50 [3]: 0.45 µM
IC50 [1]: 52.6 nM
half-life [6]: 49 min

C=CC(=O)N(c1ccc(F)c(C(F)(F)F)c1)c1ncnc2cc(OC)c(OCCCN3CCOCC3)cc12
IC50 [1]: > 1000 nM

C=CC(=O)N(c1ccc(Cl)c(Cl)c1)c1ncnc2cc(OC)c(OCCCN3CCOCC3)cc12
logD at 24 h [4]: 3.57
solubility thermodynamic at 24 h [2]: 4.47 mM (≈ 2310 µg/mL)
solubility thermodynamic at 24 h [5]: 630 µM (≈ 326 µg/mL)
IC50 [3]: 5.72 µM
IC50 [1]: 31.7 nM
half-life [6]: 17 min

C=CC(=O)N(c1ccc(F)c(F)c1)c1ncnc2cc(OC)c(OCCCN3CCOCC3)cc12
IC50 [1]: 368 nM

C=CC(=O)N(c1ccc(F)cc1F)c1ncnc2cc(OC)c(OCCCN3CCOCC3)cc12
IC50 [1]: 302 nM

COc1cc2ncnc(Nc3ccc(F)c(Cl)c3)c2cc1OCCCN1CCOCC1 [GEFITINIB]
logD ([4]; octanol/water, pH 7.4, 24 h): 2.41
solubility thermodynamic at 24 h [2]: 1.4 mM (≈ 626 µg/mL)
solubility thermodynamic at 24 h [5]: < 10 µM

C=CC(=O)N(c1ccc(Cl)cc1F)c1ncnc2cc(OC)c(OCCCN3CCOCC3)cc12
IC50 [1]: 234 nM

C=CC(=O)N(c1ccc(F)c(C)c1)c1ncnc2cc(OC)c(OCCCN3CCOCC3)cc12
IC50 [1]: 499 nM

COc1cc2ncnc(Nc3cccc(Cl)c3F)c2cc1OCCCN1CCOCC1
IC50 [3]: 7.51 µM

C=CC(=O)N(c1ccc(F)c(Cl)c1)c1ncnc2cc(OC)c(OCCCN3CCOCC3)cc12
logD at 24 h [4]: 2.01
IC50 [7]: > 10 µM
solubility thermodynamic at 24 h [2]: 4.54 to 4.94 mM (≈ 2270 to 2470 µg/mL)
solubility thermodynamic at 24 h [5]: 1650 µM (≈ 827 µg/mL)
IC50 [3]: 0.15 µM
IC50 [8]: > 10 µM
IC50 [1]: 65.2 nM
IC50 [9]: > 10 µM
inhibition (INH) ([9]; human): 20%
half-life [6]: 85.1 min

COc1cc2ncnc(Nc3cccc(Cl)c3F)c2cc1OC(=O)N1CCN(C)C[C@H]1C [AZD-3759]
logD at 24 h [4]: 2.84
solubility thermodynamic at 24 h [2]: 4.54 mM (≈ 2090 µg/mL)
solubility thermodynamic at 24 h [5]: 20 µM (≈ 9.2 µg/mL)
IC50 [3]: 28.7 µM

C=CC(=O)N(c1ccc(OC)cc1F)c1ncnc2cc(OC)c(OCCCN3CCOCC3)cc12
IC50 [1]: > 1000 nM
